Compound activity deposited in PubChem BioAssay by several laboratories.
p97 inhibitor – inhibitors of human p97 ATPase, primary screen, biochemical. hit rate 0.42% among 220,000. AID 1481, 2009. Transitional endoplasmic reticulum ATPase (Homo sapiens), P55072. inhibition, % at 8 µM. recombinant p97 ATPase, Kinase-Glo ATP luminescence, 3 h; in the data active = inhibition above about 15%;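 note: 0% = DMSO vehicle and 100% = wells lacking enzyme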
Target sequence (P55072 whole entry, looked up): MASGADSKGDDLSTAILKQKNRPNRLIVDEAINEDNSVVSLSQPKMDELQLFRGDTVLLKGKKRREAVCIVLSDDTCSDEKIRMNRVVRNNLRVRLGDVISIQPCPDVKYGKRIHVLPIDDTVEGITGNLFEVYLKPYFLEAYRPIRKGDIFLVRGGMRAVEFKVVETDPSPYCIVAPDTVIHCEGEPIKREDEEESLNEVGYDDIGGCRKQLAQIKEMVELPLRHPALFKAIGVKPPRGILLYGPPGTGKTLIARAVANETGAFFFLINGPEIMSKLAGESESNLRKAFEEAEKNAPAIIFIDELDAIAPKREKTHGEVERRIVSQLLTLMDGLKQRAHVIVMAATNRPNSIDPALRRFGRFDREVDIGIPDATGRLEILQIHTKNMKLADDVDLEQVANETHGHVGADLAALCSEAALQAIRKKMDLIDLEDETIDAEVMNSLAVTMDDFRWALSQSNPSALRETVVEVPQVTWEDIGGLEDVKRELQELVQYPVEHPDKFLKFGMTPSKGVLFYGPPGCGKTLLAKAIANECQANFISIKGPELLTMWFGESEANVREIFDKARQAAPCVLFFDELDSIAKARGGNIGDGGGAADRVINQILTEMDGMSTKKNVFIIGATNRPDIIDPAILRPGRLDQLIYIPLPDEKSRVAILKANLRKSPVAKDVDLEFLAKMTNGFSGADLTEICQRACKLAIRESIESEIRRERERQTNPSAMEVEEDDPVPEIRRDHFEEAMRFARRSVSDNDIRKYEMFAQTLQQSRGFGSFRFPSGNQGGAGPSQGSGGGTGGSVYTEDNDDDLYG
CHOP inh – inhibitors of CHOP promoter induction, primary screen, cell-based, unfolded protein response, luciferase reporter; CHO-K1 CHOP-promoter luciferase, tunicamycin-induced, 15-18 h; inhibition, % at 10 µM; hit rate 3.8% among 220,000; AID 2732, 2010;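 active = compounds that reduced the stress-induced luciferase reporter signal by more than about 70% of percent inhibition, limit read from the data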;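 note: 0% = tunicamycin plus vehicle and 100% = wells without tunicamycin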
HCV NS3 hel inh – inhibitors of HCV NS3 helicase, primary screen, biochemical, Cy5 molecular beacon fluorescence. Hepatitis C virus NS3 helicase. NS3 helicase DNA unwinding. inhibition, % at 10.9 µM. hit rate 0.56% among 290,000. AID 1800, 2009;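 active = inhibition above the mean of all tested compounds plus 3 SD, set per campaign, cut at about 35% in these data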;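 note: 0% = DMSO wells and 100% = thioflavine S control wells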
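System: HCV NS3 helicase fragment; control set: DMSO and thioflavine S; technique: Cy5 fluorescence at 0 and 60 min, beacon hairpin quenching; reagent: beacon DNA duplex substrate plus ATP; replicates: singlicate; schedule: 1 h reaction at 25 °C, ATP-initiated; medium: MOPS buffer pH 6.5 with MgCl2, DTT, Tween20, BSA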
CHOP UPR activ – activators of apoptotic CHOP UPR arm, primary screen, cell-based, CHO-CHOP luciferase reporter, luminescence, uHTS. UPR activation; percent of tunicamycin response over DMSO baseline. activation, % at 10 µM. hit rate 0.34% among 330,000. AID 449763, 2010;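 active = at 10 µM dose, activation of 40% or more, normalized to positive control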;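 note: 100% = tunicamycin at 10 µg/mL and 0% = DMSO alone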
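Dosing – one dose, 10 µM in 0.5% DMSO · System – CHO-CHOP cells, stable luciferase reporter of PERK-eIF2a-CHOP signalling · Input – 500 cells/well · Control set – tunicamycin 10 µg/mL final as positive, DMSO-only wells as negative · Timing – 6 h compound treatment, 37 °C · Measure – % activation vs tunicamycin · Technique – luminescence read with Steady-Glo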
XBP1 UPR activ – activators of adaptive XBP1 UPR arm, primary screen, cell-based, CHO-XBP1 luciferase reporter, luminescence, uHTS. IRE1-XBP1 UPR activation; percent of tunicamycin response, DMSO as zero. activation, % at 20 µM. hit rate 0.33% among 330,000. AID 463104, 2010;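 active = versus positive control, 20 µM dose yields 30% or more activation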;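 note: 100% = tunicamycin at 10 µg/mL and 0% = DMSO only wells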
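Material: CHO-XBP1 cells stably carrying IRE1-XBP1-driven luciferase reporter / Amount: 1000 cells per well / Compound: 20 µM, 1% DMSO / Times: 6 h treatment, 37 °C / Detection: luciferase luminescence / Measure: % activation of reporter signal versus tunicamycin and DMSO controls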
PfM18AAP inh – PfM18AAP inhibitors, malaria aminopeptidase, primary screen, biochemical, QFRET, recombinant enzyme; M18 aspartyl aminopeptidase (Plasmodium falciparum 3D7); H-Glu-NHMec fluorogenic cleavage; inhibition, % at 7.35 µM; hit rate 1.2% among 290,000; AID 1822, 2009;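 active = inhibition above the campaign mean inhibition over all tested compounds plus 3 SD, cut at about 28% in these data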;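 note: 0% = plate median of test compound wells and 100% = 2 mM ZnCl2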
UPR CHOP confirm – activators of apoptotic CHOP UPR arm, confirmation, cell-based, CHO-CHOP luciferase reporter, single concentration; shares compounds with CHOP UPR activ; CHO-CHOP cells, CHOP-luciferase reporter luminescence; percent of tunicamycin response, DMSO as zero; activation, % at 10 µM; hit rate 64% among 1,000; AID 463112, 2010; in the data active = activation above about 33%;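 note: 0% = DMSO wells and 100% = tunicamycin 10 µg/mL wells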
Starred values were filed as active, the others as inactive; nt = no result shown. An excerpt weighted towards active compounds, which were near 4.5% of everything screened.

SMILES	p97 inhibitor	CHOP inh	HCV NS3 hel inh	CHOP UPR activ	XBP1 UPR activ	PfM18AAP inh	UPR CHOP confirm
CCOC(=O)C1=C(Nc2ccc(Cl)cc2)OCC1=O	6	12	26	1	-2	-9	nt
COC(=O)C1=C(C)N(Cc2ccccc2)C(=NCc2ccc(OC)cc2)N[C@H]1c1cccc(F)c1	nt	nt	-93	0	4	2	nt
NC(=O)CC(NC(=O)Cc1ccc(Br)cc1)c1ccc(N2CCN(c3ccccn3)CC2)c([N+](=O)[O-])c1 (centres undefined)	nt	nt	-30	-3	-2	3	nt
S=C(Nc1ccccc1)Nc1nccs1	4	-213	13	104*	20	11	60*
CC1(C)Cc2c(sc3ncnc(N)c23)CO1	7	-3	15	-3	-1	14	nt
O=c1c(/C=N/OCc2ccc(Cl)cc2Cl)c[nH]n1-c1cccc(Cl)n1	6	0	12	-1	-1	3	nt
CCCCOC(=O)/C=C\C(=O)NC(N)=O	8	-24	-2	88*	-5	0	121*
Cc1ccc(C)c(NC(=O)CN(C)C(=O)[C@@H](NC(N)=O)C(C)C)c1	7	7	-8	-2	-3	-2	nt
COc1ccc(C(c2c(C)[nH]n(C(N)=S)c2=O)C(C#N)C#N)cc1 (centres undefined)	2	-59	8	62*	2	17	56*
COC(CNC(=O)c1ccc(CS(=O)(=O)c2ccc(Br)cc2)o1)OC	nt	nt	14	-1	1	3	nt
CCOC(=O)c1c(C)oc2c1c(C(c1ccccc1)N1CCOCC1)c(O)c1ccccc12 (centres undefined)	0	-23	-3	62*	11	9	73*
O=C(C1=C(O)C(=O)N(CCN2CCOCC2)C1c1ccc(Cl)cc1)c1cc2ccccc2o1 (centres undefined)	nt	nt	13	1	2	11	nt
Fc1ccc(NC(=S)Nc2nccs2)cc1	-6	-217	12	75*	9	10	80*
CC(=O)c1ccc(NC(=O)COC(=O)c2ccccc2N=Nc2ccc(N(C)C)cc2)cc1	-6	29	6	44*	9	-1	55*
CCC(C)Nc1nc(-c2ccccn2)nc2ccccc12 (centres undefined)	nt	nt	-47	47*	11	1	21
O=C(Nc1cc([N+](=O)[O-])ccc1F)c1ccc2c(c1)OCCO2	6	6	13	99*	3	-6	3
Cc1nc2scc(-c3ccccc3)c2c(=O)n1N=C1C=CC(=O)C=C1	9	110*	4	90*	-7	-28	13
CC(NC(=O)c1ccccc1)c1nnc(SCC(=O)Nc2nnc(C3CC3)s2)n1C (centres undefined)	nt	nt	nt	-1	-5	nt	nt
CCOC(=O)C1CCN(Cc2ccc(O)c3ncccc23)CC1	1	nt	-3	235*	6	0	142*
CCOc1ccc2nc(SC3CC(=O)N(c4ccc(C)cc4)C3=O)sc2c1 (centres undefined)	-4	22	5	45*	-7	6	65*
CC(C)N1C(=O)S/C(=C/c2ccc3c(c2)n(C)c(=O)n3C)C1=O	0	-42	-8	4	11	1	nt
Cc1csc(N2CCCC2c2nc3cc(Cl)c(N4CCCCC4)cc3n2CCCO)n1 (centres undefined)	nt	nt	nt	-1	-1	nt	nt
O=C(Nc1ccc(Cc2ccncc2)cc1)c1ccc([N+](=O)[O-])o1	nt	nt	5	63*	-5	-2	78*
CCn1c(/C=C/c2c[nH]c3ccccc23)nc2ccccc2c1=O	-1	46	6	7	15	-1	nt
COc1ccc(C(C[N+](=O)[O-])c2c(C)[nH]n(-c3ccccc3)c2=O)cc1 (centres undefined)	nt	nt	-13	89*	-7	45*	0
SMILES	p97 inhibitor	CHOP inh	HCV NS3 hel inh	CHOP UPR activ	XBP1 UPR activ	PfM18AAP inh	UPR CHOP confirm
O=C(NCc1ccc(Cl)cc1)c1ccc2ccccc2n1	nt	nt	7	4	1	0	nt
CC(C)CCNC(=O)c1ccc2c(SCC(=O)O)c3c(nc2c1)CCCC3	5	-22	-3	44*	-1	6	-1
CC(C)(C)c1ccc(C2CC2C(=O)N/N=C\c2cc3ccccc3nc2Cl)cc1 (centres undefined)	-5	0	7	-3	-2	-1	nt
CC(=O)Nc1ccc2nc(NC(=O)c3ccc([N+](=O)[O-])o3)sc2c1	nt	nt	23	61*	1	2	25
O=C1C=CC(=O)N1c1cccc(-c2ccccc2)c1	-5	20	10	82*	-7	-42	10
CCc1nnc(NC(=O)c2nc(S(=O)(=O)Cc3ccccc3)ncc2Cl)s1	nt	nt	2	59*	-9	-19	13
O=C(COc1ccccc1Br)N1CCN(C(=O)c2ccco2)CC1	nt	nt	20	0	-4	-5	nt
COC(=O)C(CC(=O)c1ccc(Br)cc1)n1cccn1 (centres undefined)	nt	nt	3	5	-1	-19	nt
COc1ccccc1NC(=O)Cn1ncc2c1-c1ccccc1OC2	-3	16	12	0	-1	-3	nt
CCc1ccccc1NC(=S)N=Nc1c(O)n(C)c2ccc(S(=O)(=O)N3CCOCC3)cc12	1	-69	0	51*	0	6	53*
CC(C)(C)NC(=O)CSc1nc2ccc(Nc3nc(N4CCOCC4)nc(N4CCOCC4)n3)cc2s1	1	29	-15	-1	5	-2	nt
Cc1ccccc1C(=O)Nc1ccnn1C1CCN(Cc2cnn(C(C)C)c2)CC1	nt	nt	-4	-1	-5	2	nt
Brc1ccccc1CN1CCN(Cc2c[nH]c3ccccc23)CC1	nt	nt	nt	41*	-8	nt	153*
N#CC1(NC(=O)COc2ccc(C(N)=O)cc2)CCCC1	nt	nt	nt	-1	2	nt	nt
S=C1SCN(Cc2ccco2)CN1Cc1ccco1	4	-147	4	59*	7	6	47*
CN(CC(=O)Nc1ccncc1)S(=O)(=O)c1ccccc1	-4	9	-4	1	-2	-6	nt
